In ChEMBL document CHEMBL5034013, “Discovery of VNRX-7145 (VNRX-5236 Etzadroxil): An Orally Bioavailable β-Lactamase Inhibitor for Enterobacterales Expressing Ambler Class A, C, and D Enzymes” (J Med Chem, 2021):

Legend:
[1] = Oral bioavailability in rat at 3 mg/kg administered as cassette dose measured by UPLC-MS/MS; type: ADME, organism-based; details: in vivo
How it was run: (§1)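 Ester prodrugs are given to rats by oral gavage, some as a cassette with another ester. F is the percent absolute oral bioavailability of the parent, corrected for the MW difference between prodrug and parent.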

Escherichia coli [2] = assay: Antibacterial activity against Escherichia coli expressing CTX-M-15/TEM-1 assessed as concentration required to restore ceftibuten activity incubated for 16 to 20 hrs in presence of 1 ug/ml ceftibuten by broth microdilution method; type: functional; details: time 16-20 hrs
Klebsiella pneumoniae [3] = assay: Antibacterial activity against Klebsiella pneumoniae expressing OXA-48 assessed as concentration required to restore ceftibuten activity incubated for 16 to 20 hrs in presence of 1 ug/ml ceftibuten by broth microdilution method; type: functional; details: time 16-20 hrs
Escherichia coli [4] = assay: Antibacterial activity against Escherichia coli J53 expressing SHV-5/TEM-1/AmpC assessed as concentration required to restore ceftibuten activity incubated for 16 to 20 hrs in presence of 1 ug/ml ceftibuten by broth microdilution method; type: functional; details: time 16-20 hrs
Klebsiella pneumoniae [5] = assay: Antibacterial activity against Klebsiella pneumoniae 196477 expressing AmpC/CMY-2/TEM-1/CTX-M-15 assessed as concentration required to restore ceftibuten activity incubated for 16 to 20 hrs in presence of 1 ug/ml ceftibuten by broth microdilution method; type: functional; details: time 16-20 hrs
Klebsiella pneumoniae [6] = assay: Antibacterial activity against Klebsiella pneumoniae expressing SHV-12/TEM-1 assessed as concentration required to restore ceftibuten activity incubated for 16 to 20 hrs in presence of 1 ug/ml ceftibuten by broth microdilution method; type: functional; details: time 16-20 hrs
[7] = Inhibition of bacterial beta-lactamase OXA-48 using nitrocefin as substrate preincubated for 15 mins followed by substrate addition and measured after 10 mins by spectrophotometric analysis; parameters: species or system Bacteria
How it was run: (§2)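 IC50 is the mean of duplicate runs on separate days. A run was repeated automatically if it differed by more than 20% from the previous result.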

Klebsiella pneumoniae [8] = assay: Antibacterial activity against Klebsiella pneumoniae 156309 expressing SHV-11/TEM-1/KPC-2 assessed as concentration required to restore ceftibuten activity incubated for 16 to 20 hrs in presence of 1 ug/ml ceftibuten by broth microdilution method; type: functional; details: time 16-20 hrs
Escherichia coli [9] = assay: Antibacterial activity against Escherichia coli 786978 expressing KPC assessed as concentration required to restore ceftibuten activity incubated for 16 to 20 hrs in presence of 1 ug/ml ceftibuten by broth microdilution method; type: functional; details: time 16-20 hrs
[10] = Inhibition of bacterial beta-lactamase AmpC using nitrocefin as substrate preincubated for 15 mins followed by substrate addition and measured after 10 mins by spectrophotometric analysis; parameters: species or system Bacteria; how it was run: as §2
[11] = Inhibition of bacterial beta-lactamase KPC-2 using imipenem as substrate preincubated for 15 mins followed by substrate addition and measured after 10 mins by spectrophotometric analysis; parameters: species or system Bacteria; how it was run: as §2
Escherichia coli [12] = assay: Antibacterial activity against Escherichia coli 664507 expressing OXA-48 assessed as concentration required to restore ceftibuten activity incubated for 16 to 20 hrs in presence of 1 ug/ml ceftibuten by broth microdilution method; type: functional; details: time 16-20 hrs
How it was run: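 Tested against a 25-strain challenge panel of clinical E. coli and K. pneumoniae isolates carrying ESBL (n = 5), KPC (n = 11), class C (n = 4) or OXA-48 (n = 5) β-lactamases. Ceftibuten was held at 1 μg/mL while the BLI concentration varied. The read-out was the BLI concentration that rescued ceftibuten activity.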

[13] = Inhibition of bacterial beta-lactamase SHV-5 using cefotaxime as substrate preincubated for 15 mins followed by substrate addition and measured after 10 mins by spectrophotometric analysis; parameters: species or system Bacteria; how it was run: as §2
[14] = Oral bioavailability in rat at 10 mg/kg administered as cassette dose measured by UPLC-MS/MS; type: ADME, organism-based; details: in vivo; how it was run: as §1
[15] = 10 mg/kg, in the assay text read “measured” for “administered as cassette dose measured”

| SMILES | bioavailability [14] [%] | Activity (Escherichia coli [2]) [µg/mL] | Activity (Klebsiella pneumoniae [3]) [µg/mL] | Activity (Escherichia coli [4]) [µg/mL] | Activity (Klebsiella pneumoniae [5]) [µg/mL] | Activity (Klebsiella pneumoniae [6]) [µg/mL] | IC50 [7] [nM] | Activity (Klebsiella pneumoniae [8]) [µg/mL] | Activity (Escherichia coli [9]) [µg/mL] | IC50 [10] [nM] | IC50 [11] [nM] | Activity (Escherichia coli [12]) [µg/mL] | IC50 [13] [nM] | other results |
| --- | --- | --- | --- | --- | --- | --- | --- | --- | --- | --- | --- | --- | --- | --- |
| CC(C)(C)C(=O)OCOC(=O)c1cccc2c1OB(O)[C@@H](NC(=O)CCNS(C)(=O)=O)C2 | – | – | – | – | – | – | – | – | – | – | – | – | – | bioavailability [1]: < 5% |
| CC(F)(F)CCC(=O)N[C@H]1Cc2cccc(C(=O)O)c2OB1O | – | 0.5 | 4 | 0.03 | 0.12 | 0.03 | 2390 | 4 | 1 | 7 | 41 | 0.25 | – | – |
| CCCC(=O)N[C@H]1Cc2cccc(C(=O)O)c2OB1O | – | 0.12 | 1 | 0.016 | 0.03 | 0.12 | 426 | 1 | 0.5 | 9 | 93 | 0.25 | 36 | – |
| C#CCCC(=O)N[C@H]1Cc2cccc(C(=O)O)c2OB1O | – | 0.25 | 4 | 1 | 0.06 | 0.06 | 627 | 2 | 1 | 6 | 31 | 0.5 | 17 | – |
| CCC(=O)N[C@H]1Cc2cccc(C(=O)OCOC(=O)OC(CC)CC)c2OB1O | 33 | – | – | – | – | – | – | – | – | – | – | – | – | – |
| O=C(CCC(F)(F)F)N[C@H]1Cc2cccc(C(=O)O)c2OB1O | – | 1 | 8 | 0.03 | 0.5 | 0.06 | 1620 | 2 | 1 | 9 | 43 | 0.25 | 8 | – |
| CCOC(=O)c1cccc2c1OB(O)[C@@H](NC(=O)CC)C2 | – | – | – | – | – | – | – | – | – | – | – | – | – | bioavailability [1]: < 5% |
| CC(C)(C)C(=O)OCOC(=O)c1cccc2c1OB(O)[C@@H](NC(=O)CCC(N)=O)C2 | – | – | – | – | – | – | – | – | – | – | – | – | – | bioavailability [1]: < 5% |
| N#CCCC(=O)N[C@H]1Cc2cccc(C(=O)O)c2OB1O | – | 0.12 | 2 | 0.03 | 0.03 | 0.06 | 687 | 2 | 0.5 | 14 | 33 | 0.12 | 12 | – |
| CCOC(=O)c1cccc2c1OB(O)[C@@H](NC(=O)CCC(N)=O)C2 | – | – | – | – | – | – | – | – | – | – | – | – | – | bioavailability [1]: < 5% |
| CC(C)(C)C(=O)OCOC(=O)c1cccc2c1OB(O)[C@@H](NC(=O)CCC#N)C2 | – | – | – | – | – | – | – | – | – | – | – | – | – | bioavailability [14, 15]: 20% |
| CCOC(=O)c1cccc2c1OB(O)[C@@H](NC(=O)CCNS(N)(=O)=O)C2 | – | – | – | – | – | – | – | – | – | – | – | – | – | bioavailability [1]: < 5% |
| NS(=O)(=O)CCC(=O)N[C@H]1Cc2cccc(C(=O)O)c2OB1O | – | 0.25 | 2 | 0.12 | 0.03 | 0.06 | 8550 | 2 | 1 | 3 | 35 | 0.12 | 8 | – |
| NC(=O)CCC(=O)N[C@H]1Cc2cccc(C(=O)O)c2OB1O | – | 0.12 | 0.5 | 2 | 0.016 | 0.12 | 1790 | 2 | 1 | 6 | 69 | 0.06 | 514 | – |
| CC(=O)CCC(=O)N[C@H]1Cc2cccc(C(=O)OCOC(=O)C(C)(C)C)c2OB1O | – | – | – | – | – | – | – | – | – | – | – | – | – | bioavailability [14, 15]: 95% |
| CCCC(=O)N[C@H]1Cc2cccc(C(=O)OCOC(=O)C(C)(C)C)c2OB1O | – | – | – | – | – | – | – | – | – | – | – | – | – | F ([1]; 3 mg/kg): 31% |
| CS(=O)(=O)NCCC(=O)N[C@H]1Cc2cccc(C(=O)O)c2OB1O | – | 0.12 | 2 | 0.016 | 0.03 | 0.016 | 4670 | 1 | 0.5 | 5 | 28 | 0.03 | 12 | – |

Continued, in another order:

| bioavailability [14] [%] | SMILES | Activity (Escherichia coli [2]) [µg/mL] | Activity (Klebsiella pneumoniae [3]) [µg/mL] | Activity (Escherichia coli [4]) [µg/mL] | Activity (Klebsiella pneumoniae [5]) [µg/mL] | Activity (Klebsiella pneumoniae [6]) [µg/mL] | IC50 [7] [nM] | Activity (Klebsiella pneumoniae [8]) [µg/mL] | Activity (Escherichia coli [9]) [µg/mL] | IC50 [10] [nM] | IC50 [11] [nM] | Activity (Escherichia coli [12]) [µg/mL] | IC50 [13] [nM] | other results |
| --- | --- | --- | --- | --- | --- | --- | --- | --- | --- | --- | --- | --- | --- | --- |
| 38 | CCC(=O)N[C@H]1Cc2cccc(C(=O)OCOC(=O)C(C)C)c2OB1O | – | – | – | – | – | – | – | – | – | – | – | – | – |
| 28 | CCOC(C)(C)C(=O)OCOC(=O)c1cccc2c1OB(O)[C@@H](NC(=O)CC)C2 | – | – | – | – | – | – | – | – | – | – | – | – | – |
| 24 | CCC(=O)N[C@H]1Cc2cccc(C(=O)OCOC(=O)OC3CCCC3)c2OB1O | – | – | – | – | – | – | – | – | – | – | – | – | – |
| 10 | CCC(=O)N[C@H]1Cc2cccc(C(=O)OCOC(C)=O)c2OB1O | – | – | – | – | – | – | – | – | – | – | – | – | – |
| 23 | CCC(=O)N[C@H]1Cc2cccc(C(=O)OCOC(=O)OC(C)C)c2OB1O | – | – | – | – | – | – | – | – | – | – | – | – | – |
| 19 | CCC(=O)N[C@H]1Cc2cccc(C(=O)OCOC(=O)C3CCCC3)c2OB1O | – | – | – | – | – | – | – | – | – | – | – | – | – |
